Assay results from ChEMBL document CHEMBL1147809, “Tumor-cell-targeted methionine-enkephalin analogues containing unnatural amino acids: design, synthesis, and in vitro antitumor activity” (2006).
*1 amine or outer side, *2 acyl side, *3 side chain or, on linkers, in order; H or OH if unused. Where a SMILES comes first, the peptide text is derived from it. [ ]: non-standard residue; d: D form. X1 = O=C(C(N[*:1])C1C2CC3CC(C2)CC1C3)[*:2]

Each compound was assayed on HeLa (assay: Antiproliferative activity against human HeLa cell line at 1000 uM relative to control).
Assay type: functional
How it was run: (§1)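 Cells from ATCC grown as monolayers in DMEM with 10% FBS, 2 mM glutamine, penicillin/streptomycin, 37 °C, 5% CO2. Seeded at 2 × 10^4 cells/mL, and after 24 h the medium was replaced with fresh medium containing compound (water/10% DMSO stock, PBS working dilutions 10^-3 to 10^-6 M). Exposure was 72 h, then MTT read-out. Growth % = (A_peptide − A_blank)/(A_control − A_blank) × 100, with inhibition taken relative to untreated cells. Values are means of three experiments run in triplicate.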

Q: Which inhibition at 1000 µM does the source give for `CSCC[C@H](NC(=O)[C@H](Cc1ccccc1)NC(=O)CNC(=O)C(NC(=O)[C@@H](N)Cc1ccc(O)cc1)C1C2CC3CC(C2)CC1C3)C(=O)O` (stereo partly specified) (H-Y[X1]GFM-OH) here?
A: 24.1%

These compounds were tested on HBL (assay: Antiproliferative activity against human HBL cell line at 10 uM relative to control).
Assay type: functional
How it was run: as §1

Q: How did the inhibition at 10 µM turn out when `CSCC[C@H](NC(=O)[C@H](Cc1ccccc1)NC(=O)CNC(=O)C(NC(=O)[C@@H](N)Cc1ccc(O)cc1)C1C2CC3CC(C2)CC1C3)C(=O)O` (stereo partly specified) (H-Y[X1]GFM-OH) was run?
A: 4.5%

What follows are compounds tested on HBL (assay: Antiproliferative activity against human HBL cell line at 100 uM relative to control).
Assay type: functional
How it was run: as §1

Q: How did the inhibition at 100 µM turn out when `CSCC[C@H](NC(=O)[C@H](Cc1ccccc1)NC(=O)CNC(=O)C(NC(=O)[C@@H](N)Cc1ccc(O)cc1)C1C2CC3CC(C2)CC1C3)C(=O)O` (stereo partly specified) (H-Y[X1]GFM-OH) was run?
A: 11.4%

Each compound was assayed on HBL (assay: Antiproliferative activity against human HBL cell line at 1000 uM relative to control).
Assay type: functional
How it was run: as §1

Q: Which inhibition at 1000 µM does the source give for `CSCC[C@H](NC(=O)[C@H](Cc1ccccc1)NC(=O)CNC(=O)C(NC(=O)[C@@H](N)Cc1ccc(O)cc1)C1C2CC3CC(C2)CC1C3)C(=O)O` (stereo partly specified) (H-Y[X1]GFM-OH) here?
A: 23.2%

These compounds were tested on HT-29 (assay: Antiproliferative activity against human HT29 cell line at 10 uM relative to control).
Assay type: functional
How it was run: as §1

Q: How did the inhibition at 10 µM turn out when `CSCC[C@H](NC(=O)[C@H](Cc1ccccc1)NC(=O)CNC(=O)C(NC(=O)[C@@H](N)Cc1ccc(O)cc1)C1C2CC3CC(C2)CC1C3)C(=O)O` (stereo partly specified) (H-Y[X1]GFM-OH) was run?
A: 6.6%

What follows are compounds tested on HT-29 (assay: Antiproliferative activity against human HT29 cell line at 100 uM relative to control).
Assay type: functional
How it was run: as §1

Q: For `CSCC[C@H](NC(=O)[C@H](Cc1ccccc1)NC(=O)CNC(=O)C(NC(=O)[C@@H](N)Cc1ccc(O)cc1)C1C2CC3CC(C2)CC1C3)C(=O)O` (stereo partly specified) (H-Y[X1]GFM-OH), which inhibition at 100 µM is on record?
A: 5.1%

Each compound was assayed on HT-29 (assay: Antiproliferative activity against human HT29 cell line at 1000 uM relative to control).
Assay type: functional
How it was run: as §1

Q: How did the inhibition at 1000 µM turn out when `CSCC[C@H](NC(=O)[C@H](Cc1ccccc1)NC(=O)CNC(=O)C(NC(=O)[C@@H](N)Cc1ccc(O)cc1)C1C2CC3CC(C2)CC1C3)C(=O)O` (stereo partly specified) (H-Y[X1]GFM-OH) was run?
A: 14.5%

What follows are compounds tested on SW-620 (assay: Antiproliferative activity against human SW620 cell line at 10 uM relative to control).
Assay type: functional
How it was run: as §1

Q: With `CSCC[C@H](NC(=O)[C@H](Cc1ccccc1)NC(=O)CNC(=O)C(NC(=O)[C@@H](N)Cc1ccc(O)cc1)C1C2CC3CC(C2)CC1C3)C(=O)O` (stereo partly specified) (H-Y[X1]GFM-OH) as the compound, how does the inhibition at 10 µM read?
A: 13.1%

These compounds were tested on SW-620 (assay: Antiproliferative activity against human SW620 cell line at 100 uM relative to control).
Assay type: functional
How it was run: as §1

Q: Which inhibition at 100 µM does the source give for `CSCC[C@H](NC(=O)[C@H](Cc1ccccc1)NC(=O)CNC(=O)C(NC(=O)[C@@H](N)Cc1ccc(O)cc1)C1C2CC3CC(C2)CC1C3)C(=O)O` (stereo partly specified) (H-Y[X1]GFM-OH) here?
A: 14.6%

What follows are compounds tested on SW-620 (assay: Antiproliferative activity against human SW620 cell line at 1000 uM relative to control).
Assay type: functional
How it was run: as §1

Q: `CSCC[C@H](NC(=O)[C@H](Cc1ccccc1)NC(=O)CNC(=O)C(NC(=O)[C@@H](N)Cc1ccc(O)cc1)C1C2CC3CC(C2)CC1C3)C(=O)O` (stereo partly specified) (H-Y[X1]GFM-OH) was tested. Which inhibition at 1000 µM did it give?
A: 38.4%

Each compound was assayed on Caco-2 (assay: Antiproliferative activity against human Caco-2 cell line at 10 uM relative to control).
Assay type: functional
How it was run: as §1

Q: Which inhibition at 10 µM does the source give for `CSCC[C@H](NC(=O)[C@H](Cc1ccccc1)NC(=O)CNC(=O)C(NC(=O)[C@@H](N)Cc1ccc(O)cc1)C1C2CC3CC(C2)CC1C3)C(=O)O` (stereo partly specified) (H-Y[X1]GFM-OH) here?
A: 10.9%

What follows are compounds tested on Caco-2 (assay: Antiproliferative activity against human Caco-2 cell line at 100 uM relative to control).
Assay type: functional
How it was run: as §1

Q: With `CSCC[C@H](NC(=O)[C@H](Cc1ccccc1)NC(=O)CNC(=O)C(NC(=O)[C@@H](N)Cc1ccc(O)cc1)C1C2CC3CC(C2)CC1C3)C(=O)O` (stereo partly specified) (H-Y[X1]GFM-OH) as the compound, how does the inhibition at 100 µM read?
A: 12.1%

Each compound was assayed on Caco-2 (assay: Antiproliferative activity against human Caco-2 cell line at 1000 uM relative to control).
Assay type: functional
How it was run: as §1

Q: Which inhibition at 1000 µM does the source give for `CSCC[C@H](NC(=O)[C@H](Cc1ccccc1)NC(=O)CNC(=O)C(NC(=O)[C@@H](N)Cc1ccc(O)cc1)C1C2CC3CC(C2)CC1C3)C(=O)O` (stereo partly specified) (H-Y[X1]GFM-OH) here?
A: 8.1%

Each compound was assayed on MCF7 (assay: Antiproliferative activity against human MCF7 cell line at 100 uM relative to control).
Assay type: functional
How it was run: as §1

Q: How did the inhibition at 100 µM turn out when `CSCC[C@H](NC(=O)[C@H](Cc1ccccc1)NC(=O)CNC(=O)C(NC(=O)[C@@H](N)Cc1ccc(O)cc1)C1C2CC3CC(C2)CC1C3)C(=O)O` (stereo partly specified) (H-Y[X1]GFM-OH) was run?
A: 9.6%

Each compound was assayed on MCF7 (assay: Antiproliferative activity against human MCF7 cell line at 1000 uM relative to control).
Assay type: functional
How it was run: as §1

Q: For `CSCC[C@H](NC(=O)[C@H](Cc1ccccc1)NC(=O)CNC(=O)C(NC(=O)[C@@H](N)Cc1ccc(O)cc1)C1C2CC3CC(C2)CC1C3)C(=O)O` (stereo partly specified) (H-Y[X1]GFM-OH), which inhibition at 1000 µM is on record?
A: 29.9%

Each compound was assayed on HEp-2 (assay: Antiproliferative activity against human HEp2 cell line at 10 uM relative to control).
Assay type: functional
How it was run: as §1

Q: With `CSCC[C@H](NC(=O)[C@H](Cc1ccccc1)NC(=O)CNC(=O)C(NC(=O)[C@@H](N)Cc1ccc(O)cc1)C1C2CC3CC(C2)CC1C3)C(=O)O` (stereo partly specified) (H-Y[X1]GFM-OH) as the compound, how does the inhibition at 10 µM read?
A: 25.8%

The compounds below were run on HEp-2 (assay: Antiproliferative activity against human HEp2 cell line at 100 uM relative to control).
Assay type: functional
How it was run: as §1

Q: `CSCC[C@H](NC(=O)[C@H](Cc1ccccc1)NC(=O)CNC(=O)C(NC(=O)[C@@H](N)Cc1ccc(O)cc1)C1C2CC3CC(C2)CC1C3)C(=O)O` (stereo partly specified) (H-Y[X1]GFM-OH) was tested. Which inhibition at 100 µM did it give?
A: 34.7%

Each compound was assayed on HEp-2 (assay: Antiproliferative activity against human HEp2 cell line at 1000 uM relative to control).
Assay type: functional
How it was run: as §1

Q: `CSCC[C@H](NC(=O)[C@H](Cc1ccccc1)NC(=O)CNC(=O)C(NC(=O)[C@@H](N)Cc1ccc(O)cc1)C1C2CC3CC(C2)CC1C3)C(=O)O` (stereo partly specified) (H-Y[X1]GFM-OH) was tested. Which inhibition at 1000 µM did it give?
A: 44.5%

The compounds below were run on HeLa (assay: Antiproliferative activity against human HeLa cell line at 10 uM relative to control).
Assay type: functional
How it was run: as §1

Q: With `CSCC[C@H](NC(=O)[C@H](Cc1ccccc1)NC(=O)CNC(=O)C(NC(=O)[C@@H](N)Cc1ccc(O)cc1)C1C2CC3CC(C2)CC1C3)C(=O)O` (stereo partly specified) (H-Y[X1]GFM-OH) as the compound, how does the inhibition at 10 µM read?
A: 9.5%

What follows are compounds tested on HeLa (assay: Antiproliferative activity against human HeLa cell line at 100 uM relative to control).
Assay type: functional
How it was run: as §1

Q: With `CSCC[C@H](NC(=O)[C@H](Cc1ccccc1)NC(=O)CNC(=O)C(NC(=O)[C@@H](N)Cc1ccc(O)cc1)C1C2CC3CC(C2)CC1C3)C(=O)O` (stereo partly specified) (H-Y[X1]GFM-OH) as the compound, how does the inhibition at 100 µM read?
A: 15.4%

The compounds below were run on SW-620 (assay: Antiproliferative activity against human SW620 cell line at 1 uM relative to control).
Assay type: functional
How it was run: as §1

Q: Which inhibition at 1 µM does the source give for `CSCC[C@H](NC(=O)[C@H](Cc1ccccc1)NC(=O)CNC(=O)C(NC(=O)[C@@H](N)Cc1ccc(O)cc1)C1C2CC3CC(C2)CC1C3)C(=O)O` (stereo partly specified) (H-Y[X1]GFM-OH) here?
A: 26.4%

The compounds below were run on Caco-2 (assay: Antiproliferative activity against human Caco-2 cell line at 1 uM relative to control).
Assay type: functional
How it was run: as §1

Q: How did the inhibition at 1 µM turn out when `CSCC[C@H](NC(=O)[C@H](Cc1ccccc1)NC(=O)CNC(=O)C(NC(=O)[C@@H](N)Cc1ccc(O)cc1)C1C2CC3CC(C2)CC1C3)C(=O)O` (stereo partly specified) (H-Y[X1]GFM-OH) was run?
A: 17.7%

What follows are compounds tested on HEp-2 (assay: Antiproliferative activity against human HEp2 cell line at 1 uM relative to control).
Assay type: functional
How it was run: as §1

Q: Which inhibition at 1 µM does the source give for `CSCC[C@H](NC(=O)[C@H](Cc1ccccc1)NC(=O)CNC(=O)C(NC(=O)[C@@H](N)Cc1ccc(O)cc1)C1C2CC3CC(C2)CC1C3)C(=O)O` (stereo partly specified) (H-Y[X1]GFM-OH) here?
A: 13.7%

Each compound was assayed on HeLa (assay: Antiproliferative activity against human HeLa cell line at 1 uM relative to control).
Assay type: functional
How it was run: as §1

Q: `CSCC[C@H](NC(=O)[C@H](Cc1ccccc1)NC(=O)CNC(=O)C(NC(=O)[C@@H](N)Cc1ccc(O)cc1)C1C2CC3CC(C2)CC1C3)C(=O)O` (stereo partly specified) (H-Y[X1]GFM-OH) was tested. Which inhibition at 1 µM did it give?
A: 8.5%

What follows are compounds tested on HBL (assay: Antiproliferative activity against human HBL cell line at 1 uM relative to control).
Assay type: functional
How it was run: as §1

Q: `CSCC[C@H](NC(=O)[C@H](Cc1ccccc1)NC(=O)CNC(=O)C(NC(=O)[C@@H](N)Cc1ccc(O)cc1)C1C2CC3CC(C2)CC1C3)C(=O)O` (stereo partly specified) (H-Y[X1]GFM-OH) was tested. Which inhibition at 1 µM did it give?
A: 2.4%

These compounds were tested on HT-29 (assay: Antiproliferative activity against human HT29 cell line at 1 uM relative to control).
Assay type: functional
How it was run: as §1

Q: For `CSCC[C@H](NC(=O)[C@H](Cc1ccccc1)NC(=O)CNC(=O)C(NC(=O)[C@@H](N)Cc1ccc(O)cc1)C1C2CC3CC(C2)CC1C3)C(=O)O` (stereo partly specified) (H-Y[X1]GFM-OH), which inhibition at 1 µM is on record?
A: 16.2%
